≈ marks a conversion by molar mass, not a printed value.
Legend:
Acinetobacter baumannii [1] = assay: Antimicrobial activity against multidrug-resistant Acinetobacter baumannii assessed as resistant isolates by disk diffusion method; type: functional
Procedure, shortened: (§1)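 Standard disk diffusion was done on Mueller-Hinton agar with ampicillin-sulbactam, ceftazidime, cefepime, meropenem, tobramycin, gentamicin, ciprofloxacin and tetracycline. Isolates were called susceptible or resistant using CLSI breakpoints.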

Acinetobacter baumannii [2] = assay: Antimicrobial activity against multidrug-resistant Acinetobacter baumannii by Etest method; type: functional
Acinetobacter baumannii [3] = assay: Antimicrobial activity against multidrug-resistant Acinetobacter baumannii expressing armA gene by Etest method; type: functional
Acinetobacter baumannii [4] = assay: Antimicrobial activity against multidrug-resistant Acinetobacter baumannii expressing aac(6')-1b gene by Etest method; type: functional
Acinetobacter baumannii [5] = assay: Antimicrobial activity against multidrug-resistant Acinetobacter baumannii expressing aph(3')-Vla gene by Etest method; type: functional
Acinetobacter baumannii [6] = assay: Antimicrobial activity against Acinetobacter baumannii HE130 lacking bla-OXA-23 gene by Etest method
Acinetobacter baumannii [7] = assay: Antimicrobial activity against Acinetobacter baumannii AB026 transformant harboring bla-OXA-23 gene by Etest method; type: functional
Acinetobacter baumannii [8] = assay: Antimicrobial activity against Acinetobacter baumannii AB017 transformant harboring bla-OXA-23 gene by Etest method; type: functional
Acinetobacter baumannii [9] = assay: Antimicrobial activity against multidrug-resistant Acinetobacter baumannii expressing armA and bla oxa-23 gene assessed as resistant isolates by disk diffusion method; type: functional; procedure, shortened: as §1
Acinetobacter baumannii [10] = assay: Antimicrobial activity against multidrug-resistant Acinetobacter baumannii assessed as resistant isolates by disk diffusion method in presence of beta-lactamase inhibitor Sulbactam; type: functional; procedure, shortened: as §1

## CC(C)(O/N=C(\C(=O)N[C@@H]1C(=O)N2C(C(=O)[O-])=C(C[n+]3ccccc3)CS[C@H]12)c1csc(N)n1)C(=O)O [CEFTAZIDIME]
Acinetobacter baumannii [1]
  Activity: 87.8%

## CN(C)[C@@H]1C(O)=C(C(N)=O)C(=O)[C@@]2(O)C(O)=C3C(=O)c4c(O)cccc4[C@@](C)(O)[C@H]3C[C@@H]12 [TETRACYCLINE]
Acinetobacter baumannii [1]
  Activity: 79.6%

## NCC[C@H](O)C(=O)N[C@@H]1C[C@H](N)[C@@H](O[C@H]2O[C@H](CN)[C@@H](O)[C@H](O)[C@H]2O)[C@H](O)[C@H]1O[C@H]1O[C@H](CO)[C@@H](O)[C@H](N)[C@H]1O [AMIKACIN]
Acinetobacter baumannii [1]
  Activity: 36.7%
Acinetobacter baumannii [2]
  MIC: 128 µg/mL (≈ 219 µM)
Acinetobacter baumannii [3]
  MIC: > 256 µg/mL
Acinetobacter baumannii [4]
  MIC: 2 µg/mL (≈ 3.42 µM)
Acinetobacter baumannii [5]
  MIC: 12 µg/mL (≈ 20.5 µM)

## CO/N=C(\C(=O)N[C@@H]1C(=O)N2C(C(=O)[O-])=C(C[N+]3(C)CCCC3)CS[C@H]12)c1csc(N)n1 [CEFEPIME]
Acinetobacter baumannii [1]
  Activity: 79.6%

## C[C@@H](O)[C@H]1C(=O)N2C(C(=O)O)=C(S[C@@H]3CN[C@H](C(=O)N(C)C)C3)[C@H](C)[C@H]12 [MEROPENEM]
Acinetobacter baumannii [1]
  Activity: 22.4%
Acinetobacter baumannii [6]
  MIC: 0.125 µg/mL (≈ 0.326 µM)
Acinetobacter baumannii [7]
  MIC: 6 µg/mL (≈ 15.6 µM)

## GENTAMICIN
Acinetobacter baumannii [1]
  Percent resistant isolates: 77.6%

## C[C@@H](O)[C@H]1C(=O)N2C(C(=O)O)=C(SCCNC=N)C[C@H]12 [IMIPENEM ANHYDROUS]
Acinetobacter baumannii [8]
  MIC: 4 µg/mL (≈ 13.4 µM)
Acinetobacter baumannii [9]
  Activity: 18.4%
Acinetobacter baumannii [6]
  MIC: 0.5 µg/mL (≈ 1.67 µM)

## O=C(O)c1cn(C2CC2)c2cc(N3CCNCC3)c(F)cc2c1=O [CIPROFLOXACIN]
Acinetobacter baumannii [1]
  Activity: 95.9%

## NC[C@H]1O[C@H](O[C@H]2[C@H](O)[C@@H](O[C@H]3O[C@H](CO)[C@@H](O)[C@H](N)[C@H]3O)[C@H](N)C[C@@H]2N)[C@H](N)C[C@@H]1O [TOBRAMYCIN]
Acinetobacter baumannii [1]
  Activity: 61.2%

## CC1(C)S[C@@H]2[C@H](NC(=O)[C@H](N)c3ccccc3)C(=O)N2[C@H]1C(=O)O [AMPICILLIN]
Acinetobacter baumannii [10]
  Activity: 40.8%

— ChEMBL document CHEMBL1671632, “Genetic basis of multidrug resistance in Acinetobacter baumannii clinical isolates at a tertiary medical center in Pennsylvania” (2008)
